Active and inactive are the calls of the source. No cut-off for these calls is given here.
Experiments:
[1] = system: MDA-MB-231; assay: Cytotoxicity against human MDA-MB-231 cells assessed as cell viability at 25 uM after 48 hrs by MTT assay relative to control; assay type: functional; conditions: MDA-MB-231, 48 h, read-out: Activity
Method in brief: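 MTT viability at a single 25 μM dose, 48 h, 3,000 cells/well. MCF10A normal breast epithelial cells were kept in MEGM mammary epithelial medium; the cancer lines were in DMEM with 10% FBS, 37 °C. OD at 570 nm with 630 nm background, expressed relative to control.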

[2] = system: UACC-903; assay: Induction of apoptosis in human UACC-903 cells harboring BRAF mutant assessed as dead cells level at 5 uM after 24 hrs by AAD dye containing caspase 3/7 activity assay (reference value: 0.06%); assay type: functional
[3] = system: UACC-903; assay: Induction of apoptosis in human UACC-903 cells harboring BRAF mutant assessed as apoptotic cells level at 25 uM after 24 hrs by AAD dye containing caspase 3/7 activity assay (reference value: 6.88%); assay type: functional
[4] = system: UACC-903; assay: Cytotoxicity against human UACC-903 cells assessed as cell viability at 25 uM after 48 hrs by MTT assay relative to control; assay type: functional, cell-based; conditions: UACC-903, 48 h
Method in brief: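 MCF10A normal breast epithelial cells were kept in MEGM mammary epithelial medium; the cancer lines were in DMEM with 10% FBS, 37 °C. OD at 570 nm with 630 nm background, expressed relative to control.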

[5] = system: MDA-MB-231; assay: Antiproliferative activity against ER/PR/HER2 deficient human MDA-MB-231 cells after 48 hrs by MTT assay; assay type: functional, cell-based; conditions: MDA-MB-231, 48 h
Method in brief: (§1)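 3,000 cells per well, grown at 37 °C (DMEM with 10% FBS and penicillin/streptomycin; HCT116 in McCoy's 5A). Cells exposed in triplicate to 0.5–25 μM compound for 48 h. MTT (5 mg/mL PBS stock) added for 3 h, formazan dissolved in DMSO, OD read at 570 nm minus 630 nm background. IC50 from non-linear regression of two independent experiments.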

[6] = system: UACC-903; assay: Induction of apoptosis in human UACC-903 cells harboring BRAF mutant assessed as apoptotic dead cells level at 25 uM after 24 hrs by AAD dye containing caspase 3/7 activity assay (reference value: 3%); assay type: functional
[7] = system: CHL-1; assay: Antiproliferative activity against human CHL-1 cells harboring wild type BRAF after 48 hrs by MTT assay; assay type: functional, cell-based; conditions: CHL-1, 48 h; method in brief: as §1
[8] = system: UACC-903; assay: Induction of apoptosis in human UACC-903 cells harboring BRAF mutant assessed as apoptotic dead cells level at 5 uM after 24 hrs by AAD dye containing caspase 3/7 activity assay (reference value: 3%); assay type: functional
[9] = system: UACC-903; assay: Induction of apoptosis in human UACC-903 cells harboring BRAF mutant assessed as dead cells level at 25 uM after 24 hrs by AAD dye containing caspase 3/7 activity assay (reference value: 0.06%); assay type: functional
[10] = system: CHL-1; assay: Induction of apoptosis in human CHL-1 cells harboring wild type BRAF assessed as decrease in survivin level at 5 to 25 uM after 24 hrs by Western blot analysis; assay type: functional, cell-based
Method in brief: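 2 × 10^6 cells treated with the indicated concentrations for 24 h. Whole-cell lysates run on SDS-PAGE, transferred to PVDF, probed with antibodies against apoptosis/survival proteins, and detected by enhanced chemiluminescence.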

[11] = system: UACC-903; assay: Induction of apoptosis in human UACC-903 cells harboring BRAF mutant assessed as necrotic cells at 25 uM after 24 hrs by Annexin V/7-AAD staining-based assay (reference value: 0.12%); assay type: functional
[12] = system: UACC-903; assay: Induction of apoptosis in human UACC-903 cells harboring BRAF mutant assessed as late apoptotic cells at 25 uM after 24 hrs by Annexin V/7-AAD staining-based assay (reference value: 1.56%); assay type: functional
[13] = system: CHL-1; assay: Induction of apoptosis in human CHL-1 cells harboring wild type BRAF assessed as increase in dead cells at 25 uM after 24 hrs by Calcein-AM/ethidium bromide staining-based fluorescence assay (reference value: 2%); assay type: functional

| SMILES | viability at 25 µM [1] [%] | Activity [2] [%] | Activity [3] [%] | IC50 [4] [µM] | IC50 [5] [µM] | Activity [6] [%] | IC50 [7] [µM] | Activity [8] [%] | Activity [9] [%] | Activity [10] | Activity [11] [%] | Activity [12] [%] | Activity [13] [%] |
| --- | --- | --- | --- | --- | --- | --- | --- | --- | --- | --- | --- | --- | --- |
| O=C1NC(=S)N(c2ccccc2)C(=O)/C1=C/C=C/c1cccs1 | 20 to 30 | 0.18 | 50.06 | 3.8 | 8.3 | 24.1 | 6.5 | 2.88 | 0.14 | Active | 5.31 | 44.28 | 5 |
| O=C1NC(=S)NC(=O)C1=C/C=C/c1cccs1 | 20 to 30 | 0.32 | 38.14 | 4 | 7.6 | 43.88 | 7.2 | 3.94 | 0.58 | Active | 3.42 | 40.54 | 65 |
